Bioassay records as filed in PubChem.
GalR3 antag = blocks the human galanin receptor 3; O60755; HEK293 GalR3-CNG cAMP membrane potential fluorescence; galR3 body fused to GalR1 C-terminus; inhibition, % at 3 µM; 360,000 compounds, 0.44% hits;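 active = inhibition above the screen-wide average plus 3 SD, cut at about 13% in these data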;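 note: forskolin and galanin both at EC90 stimulate the cells; cAMP rise reported by CNG channel membrane potential dye signal; 0% = forskolin plus galanin with DMSO and 100% = forskolin alone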
Target sequence (O60755 1-299 limits assumed): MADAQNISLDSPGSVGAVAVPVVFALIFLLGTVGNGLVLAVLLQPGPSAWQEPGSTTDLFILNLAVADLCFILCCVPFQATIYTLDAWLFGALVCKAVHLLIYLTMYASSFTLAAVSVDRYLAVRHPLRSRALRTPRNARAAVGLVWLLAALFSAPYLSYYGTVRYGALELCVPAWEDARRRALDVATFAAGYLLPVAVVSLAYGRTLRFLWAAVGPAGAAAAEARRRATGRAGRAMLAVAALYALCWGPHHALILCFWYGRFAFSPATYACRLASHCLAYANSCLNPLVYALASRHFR
COUP-TFII inh = blocks human COUP-TFII nuclear receptor; P24468; HEK293T NGFI-A luciferase reporter, luminescence; inhibition, % at 8.6 µM; 370,000 compounds, 0.7% hits; AID 686940;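 active = inhibition above a per-plate cutoff, mean inhibition of test wells between control levels plus 3 SD, cut at about 38% in these data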;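 note: cells cotransfected with COUP-TFII expression vector driving the NGFI-A reporter; 0% = median of COUP-TF2 test wells and 100% = reporter-only cells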
Target sequence (P24468 whole entry, looked up): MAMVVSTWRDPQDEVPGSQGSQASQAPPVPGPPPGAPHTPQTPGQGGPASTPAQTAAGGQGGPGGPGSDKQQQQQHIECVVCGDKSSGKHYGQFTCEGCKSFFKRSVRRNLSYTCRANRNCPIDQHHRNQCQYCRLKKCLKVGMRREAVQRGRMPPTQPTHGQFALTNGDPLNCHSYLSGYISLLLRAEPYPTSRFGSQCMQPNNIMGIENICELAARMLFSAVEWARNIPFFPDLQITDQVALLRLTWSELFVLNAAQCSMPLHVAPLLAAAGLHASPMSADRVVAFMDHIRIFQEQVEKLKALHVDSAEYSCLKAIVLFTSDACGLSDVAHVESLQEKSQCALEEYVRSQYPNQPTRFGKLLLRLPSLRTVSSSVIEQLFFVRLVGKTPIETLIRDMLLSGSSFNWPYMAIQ
CHT block = inhibits the human high affinity choline transporter; AID 488975; CHT-expressing cells, membrane potential dye, choline response; hits give low values; B-score at 10 µM; 310,000 compounds, 0.86% hits; Q9GZV3;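 active = B-score over 3 SD under the library average, and starting fluorescence ratio not unusually high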;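 note: choline stimulus applied at its EC90 after an EC20 pre-addition; B-score computed on integrated fluorescence ratio after choline addition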
NR2E3 ag-1 = agonists of human NR2E3 nuclear receptor; 360,000 compounds, 0.35% hits; inhibition of corepressor binding, % at 3.98 µM; Q9Y5X4; CHO-S Gal4-NCOR/VP16-NR2E3 two-hybrid, luciferase;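 active = inhibition above the mean of all tested compounds plus 3 SD, cut at about 70% in these data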;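 note: 0% = DMSO with NR2E3 transfected cells and 100% = cells lacking NR2E3 construct; higher means lower luciferase signal from less NR2E3 corepressor binding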
NR2E3 ag-2 = activates human photoreceptor nuclear receptor NR2E3; Q9Y5X4; GST-NR2E3/biotin-RetCOR TR-FRET, 1536-well; inhibition of corepressor binding, % at 4.78 µM; 320,000 compounds, 0.12% hits; AID 2300;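 active = percent inhibition above the cutoff of mean plus 3 SD of all tested compounds, set per screening campaign, cut at about 20% in these data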;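 note: 0% = DMSO wells and 100% = biotin wells as full block of FRET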
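Test system – NR2E3–RetCOR corepressor complex · Quantity – NR2E3 fusion 1.35 nM · Buffer or medium – Tris pH 7.5 · Incubation – Compound–protein incubation for 5 h at 4 °C · Technique – TR-FRET, Eu(K)-anti-GST donor, streptavidin-D2 acceptor, ex 340, em 617/671 nm · Evaluation – percent inhibition of 671/617 nm emission ratio versus biotin and DMSO controls · Plate – 1536-well format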
CHT PAM = allosteric activators of human choline transporter CHT | Q9GZV3 | CHT-expressing cells, membrane potential dye, choline EC20; hits give high values; LV-AA mutant CHT in HEK293 cells | 310,000 compounds, 0.49% hits | B-score at 10 µM | AID 488977;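 active = initial fluorescence not abnormally high and integrated response B-score, plate-corrected, over 3 SD above library mean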
NR2E3 ag confirm = confirmation of human NR2E3 agonists | shares compounds with NR2E3 ag-1 | CHO-S mammalian two-hybrid NR2E3-NCOR, luciferase luminescence | inhibition, % at 3.98 µM | 2,300 compounds, 51% hits;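 active = average inhibition above a cutoff equal to the mean inhibition of all tested compounds plus one SD, cut at about 70% in these data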;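 note: 0% = DMSO in NR2E3 cells and 100% = DMSO in cells lacking NR2E3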
VP16 counter = counter-screen for NR2E3 agonists: GAL4-VP16 reporter inhibitors. shares compounds with NR2E3 ag-1. CHO-S GAL4-VP16 luciferase reporter, luminescence. inhibition, % at 3.98 µM. 2,300 compounds, 29% hits;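 active = mean inhibition above a cutoff equal to the average over all tested compounds plus one standard deviation, cut at about 70% in these data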;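 note: luciferase from a UAS reporter driven by GAL4-VP16 transactivation; 0% = DMSO with VP16-transfected cells and 100% = DMSO with cells lacking VP16; higher means less reporter light so more repression of VP16 activity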
Active calls of the source: *; i = inactive; / = not tested or not shown. Compounds with a hit are over-represented: about 2.3% of the library has one in this group of screens.

SMILES | GalR3 antag | COUP-TFII inh | CHT block | NR2E3 ag-1 | NR2E3 ag-2 | CHT PAM | NR2E3 ag confirm | VP16 counter
CCc1c(C)nc(SC/C=C/c2ccccc2)[nH]c1=O | / | / | i | 83.4* | -1.5 | i | 41.4 | 43.4
Cc1ccc(-c2csc(/C(C#N)=C(\O)CCl)n2)cc1 | -0.6 | -18.5 | / | -72.8 | / | / | / | /
COc1ccc(C2=NS(=O)(=O)N(C)C(C(=O)NCc3ccccc3)=C2)cc1OC | / | 2.6 | i | -5.6 | 5.7 | i | / | /
NC(=S)NN=C1c2ccccc2-c2cc(Br)ccc21 | -6.7 | 32.2 | / | 85.0* | / | / | -5.3 | -26.9
O=C(CSc1nnnn1-c1ccccc1)Nc1nsc(-c2ccc(Cl)cc2)n1 | -4.0 | 13.6 | i | 69.6 | -135.1 | i | 98.5* | 37.7
CCN(c1ccccc1)S(=O)(=O)c1ccc(C(=O)Nc2nnc(CSC)o2)cc1 | -3.0 | -8.6 | i | 65.5 | 0.9 | i | 93.3* | 31.8
CSc1nc2ccc(NS(=O)(=O)c3ccc4c(c3)OCCO4)cc2s1 | -1.6 | 18.9 | i | 75.5* | 2.1 | i | 91.4* | 82.4*
Cn1c(=O)[nH]c(=O)c2c1nc(N1CCN(Cc3ccccc3)CC1)n2CCCc1ccccc1 | 1.3 | -11.7 | i | -21.0 | 8.2 | i | / | /
OCCNc1nc(-c2ccccc2)nc2ccccc12 | -3.2 | 23.9 | i | -9.0 | -2.5 | i | / | /
Cc1ccc2cccnc2c1N | 2.5 | -8.8 | i | 14.5 | -1.6 | i | / | /
CCC(=O)NC(Nc1sc2c(c1C(=O)OC)CCN(C)C2)(C(F)(F)F)C(F)(F)F | -2.5 | 21.4 | i | -12.2 | 0.2 | i | / | /
CC1CCN(c2nc(-c3ccncc3)nc3ccccc23)CC1 | -6.4 | -0.3 | i | 17.3 | 0.7 | i | / | /
CC(=O)c1cc(-c2cc(C(F)(F)F)cc(C(F)(F)F)c2)c(=O)n2c1CCC2 | / | 9.1 | / | / | / | / | / | /
CC(c1ccccc1)n1cc(C(=O)N2CCCC2)nn1 (stereo not given) | / | 6.9 | / | / | / | / | / | /
CCCCC(=O)Nc1cc(N(C)C)nc2ccccc12 | -2.4 | 0.3 | i | 4.7 | 1.6 | i | / | /
COC(=O)c1cc2ccsc2n1CC(=O)NCC1CCCO1 (stereo not given) | -1.2 | 9.1 | i | -3.0 | -1.0 | i | / | /
CC(OC(=O)/C=C/c1ccc2ccccc2n1)C(=O)N(C)c1ccccc1 (stereo not given) | -6.3 | -6.4 | / | -13.1 | -3.9 | / | / | /
OCCCNc1cc(-c2ccnc(Nc3cccc(Cl)c3)n2)ccn1 | -9.5 | 60.5* | i | 99.4* | -0.3 | i | 100.0* | 95.0*
COc1cc2c(O)c3c(c(-c4ccc5c(c4)OCO5)c2cc1OC)C(=O)OC3 | -0.5 | -39.7 | i | 81.7* | 2.1 | i | 99.4* | 42.6
Clc1ccc(CSc2nnc(Cn3cnc4ccccc43)o2)cc1 | 33.0* | 62.8* | i | 60.3 | 0.1 | i | 79.7* | 69.1
COc1cc(NC(=O)c2ccccn2)ccc1NC(=O)c1ccccc1Cl | / | -14.9 | / | / | / | / | / | /
O=S1(=O)c2c(cccc2N2CCSCC2)Oc2ccccc2CN1Cc1cn(Cc2ccc(C(F)(F)F)cc2)nn1 | / | 7.6 | / | / | / | / | / | /
COc1ccc(-c2nnc(NC(=O)c3ccc(S(=O)(=O)N4COCC4(C)C)cc3)o2)cc1 | -3.2 | 7.4 | i | 28.8 | -2.5 | i | / | /
Cc1csc2c(N3CCN(C(=O)Nc4ccc(Cl)c(Cl)c4)CC3)ncnc12 | 0.5 | 6.0 | i | 81.0* | 2.8 | i | 97.4* | 84.3*
COC(=O)[C@H]1C[C@@]2(N3CCCCC3)c3ccccc3N[C@H]2N1S(=O)(=O)c1ccc([N+](=O)[O-])cc1 | / | 12.5 | / | / | / | / | / | /
SMILES | GalR3 antag | COUP-TFII inh | CHT block | NR2E3 ag-1 | NR2E3 ag-2 | CHT PAM | NR2E3 ag confirm | VP16 counter
C=Cc1ccc(C(=O)Nc2nnc(-c3cccnc3)s2)cc1 | / | -17.0 | / | / | / | / | / | /
O=c1[nH]sc2ccccc12 | -6.3 | -15.4 | / | 74.9* | / | / | 4.3 | 3.1
O=C(NC(=S)N(Cc1ccccc1)Cc1ccccc1)c1ccccc1F | -4.9 | 6.3 | i | 65.2 | 3.4 | i | 20.8 | 21.2
COc1ccc(CCNC(=O)Nc2ccc3c(c2)[C@@]2(CC(=O)N(CC(C)C)C2c2ccccc2)C(=O)N3C)cc1OC (stereo not given in full) | / | 11.8 | / | / | / | / | / | /
CC[C@@H](CCCCCC#N)CCC(=O)N(c1ccccc1)c1ccccc1 | / | 30.7 | / | / | / | / | / | /
C=CCNc1nc2ccccc2nc1NS(=O)(=O)c1ccc(F)cc1 | -9.9 | -3.9 | i | 10.0 | 0.8 | i | / | /
COCc1nnc(NC(=O)c2ccc(S(=O)(=O)N(CC(C)C)CC(C)C)cc2)o1 | 0.7 | 10.6 | i | 77.3* | -0.9 | i | 89.3* | 28.1
C#CCN(CC=C)Cc1ccc(OC)cc1OC | / | -40.9 | / | / | / | / | / | /
COC(=O)C1CN(Cc2cn(Cc3ccc(OC)cc3)nn2)CCS(=O)(=O)N1Cc1ccc(Cl)cc1 (stereo not given) | / | -32.6 | / | / | / | / | / | /
CC1=C/C(=N\OS(=O)(=O)c2ccccc2)C(C(C)C)=CC1=O | / | / | i | -8.0 | -1.1 | i | / | /
CC(=O)Nc1ccc(Sc2ccc([N+](=O)[O-])o2)cc1 | 1.3 | 8.8 | / | 72.2* | / | / | 92.6* | 4.0
COc1cccc(Cn2cc(COC(=O)N3CCCC3)nn2)c1 | / | -6.0 | / | / | / | / | / | /
COC(=O)c1c(C)oc2ccc(N(C(C)=O)S(=O)(=O)c3ccccc3)cc12 | -7.6 | 3.2 | i | 97.9* | 5.4 | i | 84.5* | 65.1
CN(C)/C=C1/N=C(c2ccccc2)OC1=O | -2.1 | -10.8 | i | 4.9 | -0.3 | i | / | /
O=C(Nc1nnc(Cc2ccc(Cl)cc2)s1)c1cccs1 | -4.0 | -9.9 | i | -36.0 | -0.6 | i | / | /
C#CCN1CC(N(C)CCOC(=O)c2cc3ccccc3[nH]2)CS1(=O)=O (stereo not given) | / | 1.1 | / | / | / | / | / | /
C=CCN(Cc1ccc2c(c1)OCO2)C(C#Cc1ccccc1)c1ccccc1C(F)(F)F (stereo not given) | / | -16.6 | / | / | / | / | / | /
Cc1ccc(NC2=C(NCCO)C(=O)c3ccccc3C2=O)cc1 | -0.8 | -24.2 | i | -76.4 | 6.0 | i | / | /
O=C1Nc2ccc(F)cc2C12Nc1ccccc1-c1nnc(SCc3ccccc3)nc1O2 (stereo not given) | -4.7 | -3.4 | i | -25.5 | 2.0 | i | / | /
Cc1cccc(-c2noc(CCCC(=O)Nc3cccnc3)n2)c1 | -6.6 | 3.9 | i | -3.7 | -1.0 | i | / | /
